≈ marks a conversion by molar mass, not a printed value.
Legend:
Assay type in all cases: functional
[1] = tested on: Mycobacterium kansasii; test: Antimycobacterial activity against Mycobacterium kansasii 6509/96 isolate after 21 days; settings: 6509/96, 504 h
In short: (§1)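 MIC in Sula semi-synthetic medium at 37 °C. M. kansasii 6509/96 is a clinical isolate; M. kansasii CNTC My 235/80 comes from the Czech national collection. Compounds were dissolved in DMSO (max. 5% DMSO in water) and tested at 1000, 500, 250, 125, 62, 31, 16, 8, 4, 2 and 1 μmol L⁻¹. MIC was read after 7, 14 and 21 days.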

[2] = tested on: Mycobacterium tuberculosis; test: Antimycobacterial activity against Mycobacterium tuberculosis CNTC My 331/88 ATCC 27294 after 14 days; settings: CNTC My 331/88 ATCC 27294, 336 h
In short: (§2)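 Sula semi-synthetic medium at 37 °C. Compounds were dissolved in DMSO (max. 5% DMSO in water) and added to the medium at 1000, 500, 250, 125, 62, 31, 16, 8, 4, 2 and 1 μmol L⁻¹. MIC was read after 7, 14 and 21 days of incubation at 37 °C. Strains came from the Czech National Collection of Type Cultures.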

[3] = tested on: Mycobacterium avium; test: Antimycobacterial activity against Mycobacterium avium CNTC My 330/88 after 21 days; settings: CNTC My 330/88, 504 h; in short: as §2
[4] = tested on: Mycobacterium kansasii; test: Antimycobacterial activity against Mycobacterium kansasii CNTC My 335/80 after 21 days; settings: 504 h; in short: as §1
[5] = tested on: Mycobacterium kansasii; test: Antimycobacterial activity against Mycobacterium kansasii CNTC My 335/80 after 14 days; settings: 336 h; in short: as §1
[6] = tested on: Mycobacterium avium; test: Antimycobacterial activity against Mycobacterium avium CNTC My 330/88 after 14 days; settings: CNTC My 330/88, 336 h; in short: as §2
[7] = tested on: Mycobacterium kansasii; test: Antimycobacterial activity against Mycobacterium kansasii CNTC My 335/80 after 7 days; settings: 168 h; in short: as §1
[8] = tested on: Mycobacterium kansasii; test: Antimycobacterial activity against Mycobacterium kansasii 6509/96 isolate after 7 days; settings: 6509/96, 168 h; in short: as §1
[9] = tested on: Mycobacterium tuberculosis; test: Antimycobacterial activity against Mycobacterium tuberculosis CNTC My 331/88 ATCC 27294 after 21 days; settings: CNTC My 331/88 ATCC 27294, 504 h; in short: as §2
[10] = tested on: Mycobacterium kansasii; test: Antimycobacterial activity against Mycobacterium kansasii 6509/96 isolate after 14 days; settings: 6509/96, 336 h; in short: as §1

Row | SMILES | MIC [1] [µM] | MIC [2] [µM] | MIC [3] [µM] | MIC [4] [µM] | MIC [5] [µM] | MIC [6] [µM] | MIC [7] [µM] | MIC [8] [µM] | MIC [9] [µM] | MIC [10] [µM]
1 | O=C(N/N=C/Nc1cccc(F)c1)c1ccncc1 | 16 (≈ 4.13 µg/mL) | 1 (≈ 0.258 µg/mL) | 1000 (≈ 258 µg/mL) | > 1000 | 1000 (≈ 258 µg/mL) | 500 (≈ 129 µg/mL) | 125 (≈ 32.3 µg/mL) | 16 (≈ 4.13 µg/mL) | 1 (≈ 0.258 µg/mL) | 16 (≈ 4.13 µg/mL)
2 | O=C(N/N=C/Nc1cccc(Br)c1)c1ccncc1 | 16 (≈ 5.11 µg/mL) | 1 (≈ 0.319 µg/mL) | 500 (≈ 160 µg/mL) | 1000 (≈ 319 µg/mL) | 1000 (≈ 319 µg/mL) | 250 (≈ 79.8 µg/mL) | 250 (≈ 79.8 µg/mL) | 8 (≈ 2.55 µg/mL) | 1 (≈ 0.319 µg/mL) | 8 (≈ 2.55 µg/mL)
3 | O=C(N/N=C/Nc1ccc(Cl)c(Cl)c1)c1ccncc1 | 16 (≈ 4.95 µg/mL) | 1 (≈ 0.309 µg/mL) | 250 (≈ 77.3 µg/mL) | 500 (≈ 155 µg/mL) | 500 (≈ 155 µg/mL) | 250 (≈ 77.3 µg/mL) | 250 (≈ 77.3 µg/mL) | 8 (≈ 2.47 µg/mL) | 2 (≈ 0.618 µg/mL) | 16 (≈ 4.95 µg/mL)
4 | O=C(N/N=C/Nc1cccc(O)c1)c1ccncc1 | 32 (≈ 8.2 µg/mL) | 2 (≈ 0.513 µg/mL) | 500 (≈ 128 µg/mL) | 1000 (≈ 256 µg/mL) | 1000 (≈ 256 µg/mL) | 500 (≈ 128 µg/mL) | 250 (≈ 64.1 µg/mL) | 16 (≈ 4.1 µg/mL) | 2 (≈ 0.513 µg/mL) | 32 (≈ 8.2 µg/mL)
5 | O=C(N/N=C/Nc1ccc(F)c(F)c1)c1ccncc1 | 32 (≈ 8.84 µg/mL) | 2 (≈ 0.552 µg/mL) | 250 (≈ 69.1 µg/mL) | 1000 (≈ 276 µg/mL) | 500 (≈ 138 µg/mL) | 250 (≈ 69.1 µg/mL) | 250 (≈ 69.1 µg/mL) | 8 (≈ 2.21 µg/mL) | 2 (≈ 0.552 µg/mL) | 16 (≈ 4.42 µg/mL)
6 | O=C(N/N=C/Nc1ccc(C(F)(F)F)cc1)c1ccncc1 | 32 (≈ 9.86 µg/mL) | 2 (≈ 0.617 µg/mL) | 1000 (≈ 308 µg/mL) | 1000 (≈ 308 µg/mL) | 500 (≈ 154 µg/mL) | 500 (≈ 154 µg/mL) | 250 (≈ 77.1 µg/mL) | 32 (≈ 9.86 µg/mL) | 2 (≈ 0.617 µg/mL) | 32 (≈ 9.86 µg/mL)
7 | O=C(N/N=C/Nc1ccc(Br)cc1)c1ccncc1 | 32 (≈ 10.2 µg/mL) | 2 (≈ 0.638 µg/mL) | 500 (≈ 160 µg/mL) | 500 (≈ 160 µg/mL) | 250 (≈ 79.8 µg/mL) | 500 (≈ 160 µg/mL) | 125 (≈ 39.9 µg/mL) | 32 (≈ 10.2 µg/mL) | 4 (≈ 1.28 µg/mL) | 32 (≈ 10.2 µg/mL)
8 | COc1ccc(N/C=N/NC(=O)c2ccncc2)cc1 | 32 (≈ 8.65 µg/mL) | 2 (≈ 0.541 µg/mL) | 500 (≈ 135 µg/mL) | 1000 (≈ 270 µg/mL) | 500 (≈ 135 µg/mL) | 500 (≈ 135 µg/mL) | 250 (≈ 67.6 µg/mL) | 16 (≈ 4.32 µg/mL) | 4 (≈ 1.08 µg/mL) | 16 (≈ 4.32 µg/mL)
9 | O=C(N/N=C/Nc1cccc(C(F)(F)F)c1)c1ccncc1 | 32 (≈ 9.86 µg/mL) | 1 (≈ 0.308 µg/mL) | 1000 (≈ 308 µg/mL) | 1000 (≈ 308 µg/mL) | 250 (≈ 77.1 µg/mL) | 500 (≈ 154 µg/mL) | 125 (≈ 38.5 µg/mL) | 16 (≈ 4.93 µg/mL) | 1 (≈ 0.308 µg/mL) | 16 (≈ 4.93 µg/mL)
10 | COc1cccc(N/C=N/NC(=O)c2ccncc2)c1 | 16 (≈ 4.32 µg/mL) | 2 (≈ 0.541 µg/mL) | 500 (≈ 135 µg/mL) | 1000 (≈ 270 µg/mL) | 500 (≈ 135 µg/mL) | 500 (≈ 135 µg/mL) | 250 (≈ 67.6 µg/mL) | 16 (≈ 4.32 µg/mL) | 2 (≈ 0.541 µg/mL) | 16 (≈ 4.32 µg/mL)

From ChEMBL document CHEMBL1909504, “New series of isoniazid hydrazones linked with electron-withdrawing substituents” (Eur J Med Chem, 2011)
